Bioassay records deposited in PubChem BioAssay by The Scripps Research Institute Molecular Screening Center.
Hits are enriched below; roughly 3.5% of the tested compounds scored in any of these assays.
rCAG RNA binder: molecules binding r(CAG) RNA repeats; r(CAG) RNA repeat, TO-PRO-1 dye displacement fluorescence; inhibition, % at 3 µM; 1.3% of 370,000 active; AID 651821;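 active = inhibition above the plate cutoff, the mean of all test compounds on that plate plus 3 SD, cut at about 35% in these data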;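 also: higher means more dye released from RNA so lower well fluorescence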
mABHD4 FP: inhibits mouse alpha/beta hydrolase domain 4; Q8VD66; purified mABHD4, FP-Rh probe fluorescence polarization; inhibition, % at 8.92 µM; 0.54% of 370,000 active; AID 720543;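 active = inhibition exceeding the mean over every tested compound plus 3 SD, cut at about 30% in these data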
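System: mouse ABHD4 enzyme, wild type / Medium: HEPES pH 7.0, NaCl, Pluronic buffer / Reagent: FP-Rh activity-based fluorescent probe / Control set: S159A mutant high control, sample median low control / Detection: fluorescence polarization with parallel and perpendicular emission, 525/598 nm / Schedule: 45 min + 60 min at 25 °C / Compound dosing: 8.92 µM, single dose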
TCR-CD3 inh: blocks the human TCR-CD3 interaction. TAMRA-labeled TCR probe fluorescence, biochemical. AID 651800. 0.37% of 360,000 active. inhibition, % at 9.4 µM; in the data active = inhibition above about 19%;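 also: recombinant mutant TCR 2C K166C tagged with TAMRA read by polarization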
HTRA1 inh: inhibitors of human serine peptidase HTRA1. Q92743. recombinant HTRA1, FP-rhodamine activity-based probe, fluorescence polarization. inhibition, % at 5.96 µM. 0.5% of 340,000 active; in the data active = inhibition above about 36%
Target sequence (Q92743 whole entry, looked up): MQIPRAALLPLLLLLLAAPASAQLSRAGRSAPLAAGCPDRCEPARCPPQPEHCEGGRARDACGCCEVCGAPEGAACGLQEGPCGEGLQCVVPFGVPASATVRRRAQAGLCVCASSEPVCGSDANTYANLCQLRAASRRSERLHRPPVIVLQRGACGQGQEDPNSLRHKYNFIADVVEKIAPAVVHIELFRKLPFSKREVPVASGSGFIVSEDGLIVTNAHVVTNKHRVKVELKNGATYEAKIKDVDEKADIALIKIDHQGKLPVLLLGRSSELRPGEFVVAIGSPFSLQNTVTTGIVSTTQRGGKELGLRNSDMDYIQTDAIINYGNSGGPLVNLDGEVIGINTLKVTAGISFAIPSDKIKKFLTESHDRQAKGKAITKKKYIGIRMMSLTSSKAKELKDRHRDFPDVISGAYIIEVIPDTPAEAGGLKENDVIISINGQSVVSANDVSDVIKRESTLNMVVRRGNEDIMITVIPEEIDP
PRMT1 FP inh: PRMT1 (human) inhibition, primary screen. recombinant PRMT1, activity-based probe fluorescence polarization. AID 652257. inhibition, % at 2.79 µM. 1.3% of 370,000 active;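 active = inhibition above about 21% made by adding two undisclosed values, limit read from the data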
SIAE primary: human SIAE inhibition, primary screen | 0.69% of 370,000 active | SIAE FP-Rh probe binding, fluorescence polarization | Q9HAT2 | inhibition, % at 9.66 µM;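 active = inhibition above a cutoff: mean of compounds within the control limits plus 3 SD of those, cut at about 17% in these data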
rCAG binder conf: r(CAG) RNA repeat binding, confirmation. inhibition, % at 3 µM. 70% of 4,300 active. AID 652065. TO-PRO-1 dye displacement fluorescence. shares compounds with rCAG RNA binder;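 active = inhibition above a per-plate cutoff, the mean inhibition of sample wells plus 3 SD, cut at about 35% in these data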;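 also: loss of TO-PRO-1 fluorescence as compound displaces dye from 1x1 AA loop RNA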
dCAG dye counter: disrupts DNA CAG TO-PRO-1 complex, flagging rCAG hits. shares compounds with rCAG RNA binder. d(CAG) DNA oligo TO-PRO-1 dye displacement, fluorescence. inhibition, % at 3 µM. 94% of 4,300 active;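 active = inhibition above its plate's cutoff, the mean test-well inhibition plus 3 SD, cut at about 4.8% in these data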;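 also: hits displace the dye from DNA and so lower well fluorescence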
Each line names hits and unclear results; the compound was inactive in the other large screens (follow-up assays come after a bar, where shown).

Cc1noc(NS(=O)(=O)c2ccc(N/C=C\C(=O)c3cccc4ccccc34)cc2)c1C	rCAG RNA binder 72.5 | rCAG binder conf 80.6 | dCAG dye counter 46.1
Cc1ccc(C2=NN=C(NC(=O)CSc3nnc4c5ccccc5n(C)c4n3)SC2)cc1	none (no result: rCAG RNA binder, mABHD4 FP, TCR-CD3 inh, PRMT1 FP inh, SIAE primary)
COC(=O)c1sc(-c2ccc(C(C)(C)C)cc2)cc1NC(=O)CCC(=O)O	rCAG RNA binder 72 (no result: HTRA1 inh) | rCAG binder conf 72 | dCAG dye counter 29
Cc1ccc(NC(=O)N2CCC(c3nc4ccc(Cl)cc4[nH]3)CC2)cc1F	none (no result: TCR-CD3 inh, HTRA1 inh)
O=C(Nc1c(C(=O)Nc2cccc3ccccc23)cnn1-c1ccccc1)c1ccco1	rCAG RNA binder 64 | rCAG binder conf 49 | dCAG dye counter 16
NC(=O)c1ccc(NC(=O)CN2CCN(S(=O)(=O)c3ccc4c(c3)OCCO4)CC2)cc1	none
Cn1c(=O)c2c(-c3ccccc3)n(-c3cccc(O)c3)cc2n(C)c1=O	none (no result: HTRA1 inh)
O=c1[nH]c2cc(S(=O)(=O)CCO)ccc2o1	rCAG RNA binder 36 | rCAG binder conf inactive | dCAG dye counter inactive
c1ccc(-c2cc3nc(NCc4ccc5c(c4)OCO5)ccn3n2)cc1	none (no result: HTRA1 inh)
O=C(O)CCN1C(=O)/C(=C\c2cccc(Oc3ccccc3)c2)SC1=S	rCAG RNA binder 61.8 | rCAG binder conf 77.8 | dCAG dye counter 34.8
CCc1ccc([C@@H]2CC=C(C(=O)O)[C@H](c3ccc(F)cc3)N2S(=O)(=O)c2ccc(C)cc2)cc1	rCAG RNA binder 80.1 | rCAG binder conf 62.1 | dCAG dye counter 24.2
O=C(c1ccco1)N1CCN=C1SCc1ccc(F)cc1	none
COC(=O)C1CN(C2CCCC2)CCS(=O)(=O)N1Cc1ccccc1 (stereo not drawn)	none (no result: TCR-CD3 inh, HTRA1 inh)
O=C(COc1ccc2c(-c3ccccc3)cc(=O)oc2c1)N[C@@H](Cc1c[nH]c2ccc(O)cc12)C(=O)O	rCAG RNA binder 37 | rCAG binder conf 39 | dCAG dye counter 13
O=C(O)c1cccc(S(=O)(=O)N2CCCC(c3nc4c(nnn4Cc4ccccc4Cl)c(=O)[nH]3)C2)c1 (stereo not drawn)	rCAG RNA binder 43.0 | rCAG binder conf inactive | dCAG dye counter 9.3
O=C(CN1CCCCCC1)Nc1ccc(F)c(F)c1F	none
COC(=O)[C@]12C[C@H](CC(=O)N3CCCCC3)C(=O)N(Cc3ccc4c(c3)OCO4)C1=C[C@H](C(C)C)O[C@@H]2C1CC1	none (no result: TCR-CD3 inh, HTRA1 inh)
Cc1cc(C)nc(NS(=O)(=O)c2ccc(NC(=O)C3(c4ccc([N+](=O)[O-])cc4)CCCC3)cc2)n1	rCAG RNA binder 40 | rCAG binder conf inactive | dCAG dye counter 9.0
O=C(O)c1cc(N/N=C/C(Cl)=C/c2ccccc2)ccc1Cl	rCAG RNA binder 57 | rCAG binder conf 45 | dCAG dye counter 18
COc1ccc(C=Nn2c(-c3ccccc3F)n[nH]c2=S)cc1OCc1ccccc1	rCAG RNA binder 49.6 (no result: TCR-CD3 inh, HTRA1 inh) | rCAG binder conf 41.6 | dCAG dye counter 10.1
Cc1cccc(N2C(=O)CC(N3CCN(c4cccc(C(F)(F)F)c4)CC3)C2=O)c1 (stereo not drawn)	none
COc1ccc(-c2ccc(NS(=O)(=O)c3cccc([N+](=O)[O-])c3)cc2)nn1	none
CS(=O)(=O)c1ccc(C(=O)OCC#CCSc2nnc(-c3cccc4ccccc34)o2)cc1	none (no result: rCAG RNA binder, TCR-CD3 inh, HTRA1 inh)
O=C(NC(=S)NCc1ccccc1)c1cccnc1	none
CCCC[C@H]1C2CC(OC(=O)Nc3cccc(Br)c3)C(C2)[C@H]2CCCCN21 (stereo partly drawn)	none (no result: TCR-CD3 inh, HTRA1 inh)
C/C(=N\N=C(/N)SC1CC(=O)N(c2ccc(Cl)c(Cl)c2)C1=O)c1cccs1 (stereo not drawn)	none
Cc1ccc(NC(=S)NNC(=O)CSc2nnc(-c3ccc(C)cc3)n2C2CCCCC2)cc1	none (no result: TCR-CD3 inh, HTRA1 inh)
O=C(O)Cn1nnc(-c2ccc(OCc3ccccc3Cl)cc2)n1	rCAG RNA binder 39 | rCAG binder conf inactive | dCAG dye counter inactive
Cc1nn(-c2ccccc2)c2sc(-c3n[nH]c(=S)o3)cc12	rCAG RNA binder 65 | rCAG binder conf inactive | dCAG dye counter 8.0
COC(=O)CN=Cc1c(C)[nH]n(-c2ccccc2)c1=O	none
CCC[C@H]1[C@@H](OC(=O)NCCc2c[nH]c3ccccc23)CC[C@@]23CCCN2C(=O)CCC[C@@H]13	none (no result: rCAG RNA binder, TCR-CD3 inh, HTRA1 inh)
C=CCN(Cc1ccc2c(c1)OCO2)C(C#CC1CC1)C(C)C (stereo not drawn)	none (no result: TCR-CD3 inh, HTRA1 inh)
CCN1C(=O)/C(=C\c2ccc(-c3ccc([N+](=O)[O-])cc3OC)o2)SC1=Nc1cccc(C(=O)O)c1	rCAG RNA binder 62.5 | rCAG binder conf 84.2 | dCAG dye counter 49.5
COc1cccc(Cn2cc(COC(=O)N3CCCC3)nn2)c1	none (no result: TCR-CD3 inh, HTRA1 inh)
O=C(O)CSc1cc(C(=O)c2ccccc2O)cn2c(=O)c3c4c(sc3nc12)CCCC4	rCAG RNA binder 47 | rCAG binder conf 85 | dCAG dye counter 61
O=C(O)CN1C(=O)/C(=C/c2ccc(SCc3ccccc3)o2)SC1=S	rCAG RNA binder 40.7 | rCAG binder conf 59.4 | dCAG dye counter 31.4
COC(=O)c1ccccc1NC(=O)c1nc(S(=O)(=O)Cc2ccccc2)ncc1Cl	none
Cc1cc(C)cc(C(=O)OCCN(C)C2CN(Cc3cn(Cc4ccccc4C(F)(F)F)nn3)S(=O)(=O)C2)c1 (stereo not drawn)	none (no result: TCR-CD3 inh, HTRA1 inh)
COc1ccc(/C=C2/SC(=S)N(Cc3ccccc3)C2=O)cc1O	rCAG RNA binder 44 | rCAG binder conf inactive | dCAG dye counter 14
O=c1[nH]c(=O)n(Cc2ccccc2)c2nc(-c3ccco3)cc(C(F)(F)F)c12	none
Fc1ccc(-c2nc3c(Cl)cc(C(F)(F)F)cn3c2Cc2cccc(Cl)c2)cc1	rCAG RNA binder 38 (no result: HTRA1 inh) | rCAG binder conf inactive | dCAG dye counter 4.6
CC(C)=CCc1c2c(c3occ(-c4ccc(O)cc4)c(=O)c3c1O)C=CC(C)(C)O2	rCAG RNA binder 36 | rCAG binder conf inactive | dCAG dye counter 13
CCOc1ccc(-c2cccc(NS(=O)(=O)c3cc([N+](=O)[O-])ccc3C)c2)nn1	rCAG RNA binder 37.8 | rCAG binder conf 42.9 | dCAG dye counter 13.0
Cc1ccc(S(=O)(=O)NC(=O)C2(C)CCN2C(=O)Cc2ccc(C(C)(C)C)cc2)cc1 (stereo not drawn)	rCAG RNA binder 43 (no result: HTRA1 inh) | rCAG binder conf inactive | dCAG dye counter 7.2
CCc1ccc([C@@H]2CC=C(C(=O)O)[C@H](c3ccccc3)N2S(=O)(=O)c2ccc(C)cc2)cc1	rCAG RNA binder 76.2 | rCAG binder conf 66.9 | dCAG dye counter 27.4
